The source of these data is paper PMC7007182 (Molecular imaging and biology, 2020).

Data set [1] in a line: In vitro stability in PBS. The format is physicochemical. Conditions: PBS at room temperature, 2 h incubation, HPLC analysis. A digest of the protocol:
(§1)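 Radiotracer prepared by Al[18F]F chelation: peptide, AlCl3, acetic acid and acetonitrile with [18F]fluoride, heated at 100 °C for 10 min. Product purified on a C18 cartridge, eluted with ethanol/10 mM HCl, diluted in saline and sterile-filtered. Incubated 2 h in PBS (room temperature) or mouse serum (37 °C). Percent intact tracer by reverse-phase HPLC.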

In data set [2] the test system is GPC3-positive HepG2 cells. As to the kind of experiment: Cellular uptake in GPC3-positive HepG2 cells. In kind it is cell-based. Conditions: 60 min incubation, peak value; n = 4/group, mean ± SD. A digest of the protocol:
(§2)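 Uptake of the Al[18F]F-labelled peptide (radiochemical purity >97 % by HPLC) was measured as a time course in GPC3-positive HepG2 and GPC3-negative McA-RH7777 cells. Uptake is expressed as a percentage. n = 4 per group; mean ± SD.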

Data set [3] can be described thus: In vitro stability in mouse serum. In kind it is in vitro ADME. Conditions: mouse serum at 37 °C, 2 h incubation, HPLC analysis. An outline of the steps:
as §1

Another data set deals with HepG2 cells. As to the kind of experiment: Internalization in HepG2 cells. The format is cell-based. Conditions: HepG2 cells at 2 h.
Data set [4] relates to GPC3-positive HepG2 cells. As to the kind of experiment: Cell efflux in GPC3-positive HepG2 cells. The format is cell-based. Conditions: for cell-associated radioactivity at end of efflux study: end of 1 h efflux study; for cell-associated radioactivity at start of efflux study: start of 1 h efflux study. An outline of the steps: (§3)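 Efflux of the Al[18F]F-chelated radiolabelled peptide was followed over time in GPC3-positive HepG2 and GPC3-negative McA-RH7777 hepatoma cells. Cell-associated radioactivity was tracked across the efflux period. n = 4 per group; mean ± SD.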

Data set [5] in a line: MicroPET/CT imaging, GPC3-positive HepG2 tumor model. In kind it is in vivo, nude mice. Conditions: nude, mouse, iv, 5.55 MBq, total radioactivity. An outline of the steps: (§4)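 Nude mice carried subcutaneous HepG2 or McA-RH7777 xenografts (n = 3 per group). Each received 5.55 MBq tracer i.v. under isoflurane. 10-min static microPET/CT scans at 30, 60 and 120 min; 3D-OSEM reconstruction, CT attenuation correction, decay-corrected. %ID/g from ROIs drawn over entire organs. Tumor/muscle, tumor/liver and tumor/kidney ratios calculated from PET data. Mean ± SD; ANOVA or t test.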

Data set [6] in a line: Ex vivo biodistribution, HepG2 tumor model. In kind it is in vivo, mice. Conditions: mouse, total radioactivity.
The nature of data set [7]: MicroPET/CT imaging, GPC3-negative McA-RH7777 tumor model. The format is in vivo, nude mice. Conditions: nude, mouse, iv, 5.55 MBq, total radioactivity. An outline of the steps:
as §4

Data set [8] concerns GPC3-negative McA-RH7777 cells. In words: Cell efflux in GPC3-negative McA-RH7777 cells. In kind it is cell-based. Conditions: efflux study. A digest of the protocol:
as §3

In data set [9] the test system is GPC3-negative McA-RH7777 cells. In words: Cellular uptake in GPC3-negative McA-RH7777 cells. In kind it is cell-based. Conditions: 60 min incubation; n = 4/group, mean ± SD. A digest of the protocol:
as §2

Each structure is given as a SMILES string. Residues, ends and D or L forms follow the SMILES beside them. *: point of attachment. NOTA(2S-Bn(4-NHCS)) = O=C(O)CN1CCN(CC(=O)O)C[C@H](Cc2ccc(NC(=S)*)cc2)N(CC(=O)O)CC1

`CC(C)C[C@H](NC(=O)[C@H](CCCNC(=N)N)NC(=S)Nc1ccc(C[C@H]2CN(CC(=O)O)CCN(CC(=O)O)CCN2CC(=O)O)cc1)C(=O)N[C@@H](CC(N)=O)C(=O)N[C@H](C(=O)NCC(=O)NCC(=O)N[C@H](C(=O)N[C@@H](Cc1ccc(O)cc1)C(=O)N[C@@H](Cc1ccccc1)C(=O)N[C@@H](CC(C)C)C(=O)N[C@H](C(=O)N[C@H](C(=O)N[C@@H](CCCNC(=N)N)C(=O)N[C@@H](CCC(N)=O)C(=O)O)[C@@H](C)O)[C@@H](C)O)[C@@H](C)O)C(C)C` [Al[^18F]F-GP2076] ({NOTA(2S-Bn(4-NHCS))}-RLNVGGTYFLTTRQ-OH; N-terminus and C-terminus assumed) [listing 1 of 2 here]: the “intact radiotracer in PBS” value in data set [1] is on record as > 95%. The “cell uptake in HepG2 cells” value in data set [2] was determined as 1.08 ± 0.04%. Further, the “intact radiotracer in mouse serum” value in data set [3] is given as > 95%. Further, the internalization with HepG2 cells is reported as < 10 % of cell uptake. Besides, in data set [4], the “cell-associated radioactivity at end of efflux study” value came to 0.21% and the “cell-associated radioactivity at start of efflux study” value was found to be 1.04%.
Consider `CC(C)C[C@H](NC(=O)[C@H](CCCNC(=N)N)NC(=S)Nc1ccc(C[C@H]2CN(CC(=O)O)CCN(CC(=O)O)CCN2CC(=O)O)cc1)C(=O)N[C@@H](CC(N)=O)C(=O)N[C@H](C(=O)NCC(=O)NCC(=O)N[C@H](C(=O)N[C@@H](Cc1ccc(O)cc1)C(=O)N[C@@H](Cc1ccccc1)C(=O)N[C@@H](CC(C)C)C(=O)N[C@H](C(=O)N[C@H](C(=O)N[C@@H](CCCNC(=N)N)C(=O)N[C@@H](CCC(N)=O)C(=O)O)[C@@H](C)O)[C@@H](C)O)[C@@H](C)O)C(C)C` [Al[^18F]F-GP2076] ({NOTA(2S-Bn(4-NHCS))}-RLNVGGTYFLTTRQ-OH; N-terminus and C-terminus assumed) [listing 2 of 2 here], for which the figures for the tissue to tissue ratio at 1 h in [5] (HepG2 tumor / kidneys), in [5] (HepG2 tumor / liver) and in [5] (HepG2 tumor / muscle) were 0.31 ± 0.04, 0.59 ± 0.14 and 5.13 ± 2.08, respectively. The tissue to tissue ratio at 0.5 h stood at 0.43 ± 0.06 in [5] (HepG2 tumor / liver) and 5.56 ± 1.36 in data set [5] (HepG2 tumor / muscle). Also, the tissue to tissue ratio at 2 h in [5] (HepG2 tumor / liver) came to 0.46 ± 0.4; in [5] (HepG2 tumor / muscle), 2.68 ± 0.29. Besides, the tissue uptake at 0.5 h in data set [5] (HepG2 tumor) amounted to 2.2 ± 0.36 %ID/g; in data set [5] (kidneys), 9.83 ± 3.69 %ID/g; in [5] (liver) it was 5.1 ± 0.53 %ID/g. Also, the tissue uptake at 1 h in [5] (HepG2 tumor) came out at 2.13 ± 0.55 %ID/g; in [5] (kidneys), 7.03 ± 2.32 %ID/g; in data set [5] (liver), 3.7 ± 0.98 %ID/g; in data set [6] (HepG2 tumor), 1.13 ± 0.02 %ID/g; in [6] (liver), 2.3 ± 0.56 %ID/g. In addition, the tissue uptake at 2 h in [5] (HepG2 tumor) stood at 0.73 ± 0.32 %ID/g.
Regarding `CC(C)C[C@H](NC(=O)[C@H](CCCNC(=N)N)NC(=O)[C@H](CC(N)=O)NC(=O)[C@H](CC(=O)O)NC(=O)[C@H](CCCNC(=N)N)NC(=O)CNC(=O)CNC(=O)CNC(=S)Nc1ccc(C[C@H]2CN(CC(=O)O)CCN(CC(=O)O)CCN2CC(=O)O)cc1)C(=O)N[C@@H](CC(N)=O)C(=O)N[C@H](C(=O)NCC(=O)NCC(=O)N[C@H](C(=O)N[C@@H](Cc1ccc(O)cc1)C(=O)N[C@@H](Cc1ccccc1)C(=O)N[C@@H](CC(C)C)C(=O)N[C@H](C(=O)N[C@H](C(=O)N[C@@H](CCCNC(=N)N)C(=O)N[C@@H](CCC(N)=O)C(=O)O)[C@@H](C)O)[C@@H](C)O)[C@@H](C)O)C(C)C` [Al[^18F]F-GP2633] ({NOTA(2S-Bn(4-NHCS))}-GGGRDNRLNVGGTYFLTTRQ-OH; N-terminus and C-terminus assumed) [listing 1 of 2 here], the tissue to tissue ratio at 0.5 h in data set [7] (McA-RH7777 tumor / muscle) stood at 3.87 ± 1.97; in data set [5] (HepG2 tumor / liver), 1.77 ± 0.2; in data set [5] (HepG2 tumor / muscle), 9.11 ± 0.79. Moreover, the tissue to tissue ratio at 1 h in [7] (McA-RH7777 tumor / muscle) turned out to be 6.2 ± 2.67; in [5] (HepG2 tumor / kidneys), 0.09 ± 0.01; in [5] (HepG2 tumor / liver), 2 ± 0.18; in data set [5] (HepG2 tumor / muscle) it was 12.2 ± 0.62. In addition, the tissue uptake at 0.5 h was 1.75 ± 0.05 %ID/g in data set [7] (McA-RH7777 tumor), 3.13 ± 0.31 %ID/g in [5] (HepG2 tumor), 39.4 ± 0.98 %ID/g in data set [5] (kidneys) and 1.8 ± 0.36 %ID/g in data set [5] (liver). In addition, the tissue uptake at 1 h in data set [7] (McA-RH7777 tumor) was determined as 1.64 ± 0.03 %ID/g; in data set [5] (HepG2 tumor), 3.37 ± 0.35 %ID/g; in data set [5] (kidneys), 36.9 ± 2.05 %ID/g; in [5] (liver) it was 1.7 ± 0.26 %ID/g; in [6] (HepG2 tumor), 1.96 ± 0.29 %ID/g; in data set [6] (liver), 0.97 ± 0.07 %ID/g. The tissue uptake at 2 h worked out at 0.66 ± 0.06 %ID/g in data set [7] (McA-RH7777 tumor) and 1.3 ± 0.17 %ID/g in data set [5] (HepG2 tumor). The tissue to tissue ratio at 2 h in data set [5] (HepG2 tumor / liver) is 1.28 ± 0.25; in [5] (HepG2 tumor / muscle), 6.2 ± 1.8.
For the molecule `CC(C)C[C@H](NC(=O)[C@H](CCCNC(=N)N)NC(=O)[C@H](CC(N)=O)NC(=O)[C@H](CC(=O)O)NC(=O)[C@H](CCCNC(=N)N)NC(=O)CNC(=O)CNC(=O)CNC(=S)Nc1ccc(C[C@H]2CN(CC(=O)O)CCN(CC(=O)O)CCN2CC(=O)O)cc1)C(=O)N[C@@H](CC(N)=O)C(=O)N[C@H](C(=O)NCC(=O)NCC(=O)N[C@H](C(=O)N[C@@H](Cc1ccc(O)cc1)C(=O)N[C@@H](Cc1ccccc1)C(=O)N[C@@H](CC(C)C)C(=O)N[C@H](C(=O)N[C@H](C(=O)N[C@@H](CCCNC(=N)N)C(=O)N[C@@H](CCC(N)=O)C(=O)O)[C@@H](C)O)[C@@H](C)O)[C@@H](C)O)C(C)C` [Al[^18F]F-GP2633] ({NOTA(2S-Bn(4-NHCS))}-GGGRDNRLNVGGTYFLTTRQ-OH; N-terminus and C-terminus assumed) [listing 2 of 2 here], in data set [8], the “time for radioactivity to wash out to the baseline” value is listed as ≤ 5 min. For the same molecule, the “intact radiotracer in PBS” value in data set [1] is recorded as > 98%. The “cell uptake in HepG2 cells” value in [2] is recorded as 1.15 ± 0.05%. Moreover, the “intact radiotracer in mouse serum” value in data set [3] is > 98%. For the same molecule, in the data set with HepG2 cells, the internalization is < 10 % of cell uptake. Besides, the “cellular uptake in McA-RH7777 cells” value in [9] stood at 0.30 ± 0.03%. In data set [4], the “cell-associated radioactivity at end of efflux study” value turned out to be 0.27% and the “cell-associated radioactivity at start of efflux study” value came to 1.13%.

The term tissue uptake denotes the share of the injected amount in each gram of the tissue.
